# Measured values published in ChEMBL document CHEMBL1155541, “Discovery of 6-chloro-2-trifluoromethyl-7-aryl-7H-imidazo[1,2-a]imidazol-3-ylmethylamines, a novel class of corticotropin-releasing factor receptor type 1 (CRF1R) antagonists” (Bioorg Med Chem Lett, 2010).
# Activity calls are given as the source filed them. How the calls were made is not given here.
# Columns and labels:
# [1] = target: T1, Corticotropin-releasing factor receptor 1 (Homo sapiens, UniProt P34998); assay: Displacement of [125I] Tyr-o-CRF from human […] expressed in human IMR-32 cells after 100 mins; assay type: cell-based
# T1 sequence (P34998 whole entry): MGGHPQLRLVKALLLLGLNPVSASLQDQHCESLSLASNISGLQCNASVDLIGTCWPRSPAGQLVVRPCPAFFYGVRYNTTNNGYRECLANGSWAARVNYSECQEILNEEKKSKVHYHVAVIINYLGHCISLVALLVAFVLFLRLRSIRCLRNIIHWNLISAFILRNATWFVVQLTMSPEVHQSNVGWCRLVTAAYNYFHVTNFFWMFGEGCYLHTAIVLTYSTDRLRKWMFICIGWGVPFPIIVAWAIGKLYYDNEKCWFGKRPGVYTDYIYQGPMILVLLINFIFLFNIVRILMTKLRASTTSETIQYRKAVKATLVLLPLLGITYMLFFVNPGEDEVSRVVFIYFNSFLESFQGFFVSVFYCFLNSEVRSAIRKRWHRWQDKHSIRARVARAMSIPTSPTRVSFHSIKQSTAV
# In short: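 Membranes from transformed IMR-32 cells incubated with 100 pM [125I]Tyr-o-CRF and increasing test-compound concentrations, 100 min, 25 °C. Buffer: 50 mM Tris pH 7.2, 10 mM MgCl2, 0.5% BSA, 0.005% Triton X-100, aprotinin, leupeptin. Stopped with ice-cold 50 mM Tris pH 7.4, 0.2% BSA. Nonspecific binding defined with o-CRF. Values given as Ki.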
# [2] = target: T2, Corticotropin-releasing factor receptor 1 (Homo sapiens) (UniProt P34998); assay: Antagonist activity at human CRF1 receptor expressed in human IMR-32 cells assessed as inhibition of CRF-stimulated cAMP production; assay type: functional, cell-based
# T2 sequence (whole entry): T1 sequence (P34998 whole entry)
Ki [1],Activity [2],Compound
8.3 nM,Active,CCCN(Cc1c(C(F)(F)F)nc2n(-c3c(C)cc(C)cc3C)c(Cl)cn12)CC(F)(F)F
12 nM,Active,Cc1cc(C)c(-n2c(Cl)cn3c(CN(CCC(F)(F)F)Cc4ccc(Cl)cc4)c(C(F)(F)F)nc23)c(C)c1
440 nM,Active,CCCN(Cc1c(C(F)(F)F)nc2n(-c3c(C)cc(C)cc3C)c(Cl)cn12)CC(F)(F)C(F)(F)F
350 nM,Active,CCN(Cc1ccccc1)Cc1c(C(F)(F)F)nc2n(-c3c(C)cc(C)cc3C)c(Cl)cn12
4.5 nM,Active,C=CCN(CCC)Cc1c(C(F)(F)F)nc2n(-c3c(C)cc(C)cc3C)c(Cl)cn12
1900 nM,Active,Cc1cc(C)c(-n2c(Cl)cn3c(CN(C)CCc4cccnc4)c(C(F)(F)F)nc23)c(C)c1
32 nM,Active,CCCN(CCOC)Cc1c(C(F)(F)F)nc2n(-c3c(C)cc(C)cc3C)c(Cl)cn12
580 nM,Active,CCN(Cc1ccc(Cl)c(Cl)c1)Cc1c(C(F)(F)F)nc2n(-c3c(C)cc(C)cc3C)c(Cl)cn12
310 nM,Active,CCCCN(C)Cc1c(C(F)(F)F)nc2n(-c3c(C)cc(C)cc3C)c(Cl)cn12
9 nM,Active,CCN(Cc1c(C(F)(F)F)nc2n(-c3c(C)cc(C)cc3C)c(Cl)cn12)CC1CC1
13 nM,Active,C=CCN(CC=C)Cc1c(C(F)(F)F)nc2n(-c3c(C)cc(C)cc3C)c(Cl)cn12
4300 nM,Active,Cc1cc(C)c(-n2c(Cl)cn3c(CN(C)CCc4ccccn4)c(C(F)(F)F)nc23)c(C)c1
470 nM,Active,CCCN(Cc1c(C(F)(F)F)nc2n(-c3c(C)cc(C)cc3C)ccn12)CC1CC1
13 nM,Active,CCN(CCC1CC1)Cc1c(C(F)(F)F)nc2n(-c3c(C)cc(C)cc3C)c(Cl)cn12
5.2 nM,Active,Cc1cc(C)c(-n2c(Cl)cn3c(CN(CC4CC4)CC(F)(F)F)c(C(F)(F)F)nc23)c(C)c1
5.3 nM,Active,CCCN(Cc1c(C(F)(F)F)nc2n(-c3c(C)cc(C)cc3C)c(Cl)cn12)CC1CCC1
160 nM,Active,Cc1cc(C)c(-n2c(Cl)cn3c(CN(Cc4ccc(F)cc4)CC(F)(F)F)c(C(F)(F)F)nc23)c(C)c1
5800 nM,Active,Cc1cc(C)c(-n2c(Cl)cn3c(CN4CCCC(C)C4)c(C(F)(F)F)nc23)c(C)c1 (stereo not given)
69 nM,Active,CCCN(CCC)Cc1c(C(F)(F)F)nc2n(-c3c(C)cc(C)cc3C)c(Cl)cn12
1900 nM,Active,Cc1cc(C)c(-n2c(Cl)cn3c(CN(CCc4ccccc4)CCC(F)(F)F)c(C(F)(F)F)nc23)c(C)c1

Ki [1],Activity [2],Compound
1600 nM,Active,Cc1cc(C)c(-n2c(Cl)cn3c(CN4CCCCC4C)c(C(F)(F)F)nc23)c(C)c1 (stereo not given)
61 nM,Active,CCCN(CC1CC1)C(=O)c1c(C)nc2n(-c3c(C)cc(C)cc3C)c(Cl)cn12
3200 nM,Active,Cc1cc(C)c(-n2c(Cl)cn3c(CN4CCC(C)CC4)c(C(F)(F)F)nc23)c(C)c1
13 nM,Active,Cc1cc(C)c(-n2c(Cl)cn3c(CN(CC4CCC4)CC(F)(F)F)c(C(F)(F)F)nc23)c(C)c1
920 nM,Active,Cc1cc(C)c(-n2c(Cl)cn3c(CN4CCSCC4)c(C(F)(F)F)nc23)c(C)c1
260 nM,Active,CCCN(Cc1cccc(F)c1)Cc1c(C(F)(F)F)nc2n(-c3c(C)cc(C)cc3C)c(Cl)cn12
53 nM,Active,CCCN(CCC1CC1)Cc1c(C(F)(F)F)nc2n(-c3c(C)cc(C)cc3C)c(Cl)cn12
1700 nM,Active,Cc1cc(C)c(-n2c(Cl)cn3c(CN4CCOCC4)c(C(F)(F)F)nc23)c(C)c1
180 nM,Active,Cc1cc(C)c(-n2c(Cl)cn3c(CN(C)Cc4ccco4)c(C(F)(F)F)nc23)c(C)c1
190 nM,Active,Cc1cc(C)c(-n2c(Cl)cn3c(CN4CCCC4Cc4ccccc4)c(C(F)(F)F)nc23)c(C)c1 (stereo not given)
43 nM,Active,Cc1cc(C)c(-n2c(Cl)cn3c(CN(CCC(F)(F)F)Cc4ccccc4)c(C(F)(F)F)nc23)c(C)c1
150 nM,Active,CCCN(Cc1ccc([N+](=O)[O-])cc1)Cc1c(C(F)(F)F)nc2n(-c3c(C)cc(C)cc3C)c(Cl)cn12
350 nM,Active,Cc1cc(C)c(-n2c(Cl)cn3c(CN(CCc4ccccc4)CC(F)(F)F)c(C(F)(F)F)nc23)c(C)c1
170 nM,Active,CCCN(Cc1ccccc1)Cc1c(C(F)(F)F)nc2n(-c3c(C)cc(C)cc3C)c(Cl)cn12
110 nM,Active,Cc1cc(C)c(-n2c(Cl)cn3c(CN(CCC4CC4)CCC(F)(F)F)c(C(F)(F)F)nc23)c(C)c1
4.2 nM,Active,CCCN(Cc1c(C(F)(F)F)nc2n(-c3c(C)cc(C)cc3Cl)c(Cl)cn12)CC1CC1
16 nM,Active,CCN(Cc1c(C(F)(F)F)nc2n(-c3c(C)cc(C)cc3C)c(Cl)cn12)CC1CCC1
78 nM,Active,CCCCN(CC)Cc1c(C(F)(F)F)nc2n(-c3c(C)cc(C)cc3C)c(Cl)cn12
130 nM,Active,CCCCN(Cc1ccccc1)Cc1c(C(F)(F)F)nc2n(-c3c(C)cc(C)cc3C)c(Cl)cn12
760 nM,Active,Cc1cc(C)c(-n2c(Cl)cn3c(CN4CC=CCC4)c(C(F)(F)F)nc23)c(C)c1

Ki [1],Activity [2],Compound
12 nM,Active,CCCN(CCC(F)(F)F)Cc1c(C(F)(F)F)nc2n(-c3c(C)cc(C)cc3C)c(Cl)cn12
4800 nM,Active,CCN(Cc1ccccc1C)Cc1c(C(F)(F)F)nc2n(-c3c(C)cc(C)cc3C)c(Cl)cn12
33 nM,Active,CCCN(CC1CC1)C(=O)c1c(C(F)(F)F)nc2n(-c3c(C)cc(C)cc3C)c(Cl)cn12
7600 nM,Active,Cc1cc(C)c(-n2c(Cl)cn3c(CN(C)CCc4ccncc4)c(C(F)(F)F)nc23)c(C)c1
16 nM,Active,Cc1cc(C)c(-n2c(Cl)cn3c(CN(CCC(F)(F)F)CC4CC4)c(C(F)(F)F)nc23)c(C)c1
34 nM,Active,Cc1cc(C)c(-n2c(Cl)cn3c(CN(CCC(F)(F)F)Cc4ccc(F)cc4)c(C(F)(F)F)nc23)c(C)c1
67 nM,Active,C=C(C)CN(CC)Cc1c(C(F)(F)F)nc2n(-c3c(C)cc(C)cc3C)c(Cl)cn12
160 nM,Active,Cc1cc(C)c(-n2c(Cl)cn3c(CN(C)Cc4ccccc4)c(C(F)(F)F)nc23)c(C)c1
1200 nM,Active,Cc1cc(C)c(-n2c(Cl)cn3c(CN4CCCCC4)c(C(F)(F)F)nc23)c(C)c1
350 nM,Active,CCCN(Cc1ccc(F)cc1)Cc1c(C(F)(F)F)nc2n(-c3c(C)cc(C)cc3C)c(Cl)cn12
610 nM,Active,Cc1cc(C)c(-n2c(Cl)cn3c(CN4CCC(c5ccccc5)C4)c(C(F)(F)F)nc23)c(C)c1 (stereo not given)
6.3 nM,Active,Cc1cc(C)c(-n2c(Cl)cn3c(CN(CCC4CC4)CC(F)(F)F)c(C(F)(F)F)nc23)c(C)c1
21 nM,Active,CCCN(CCc1ccccc1)Cc1c(C(F)(F)F)nc2n(-c3c(C)cc(C)cc3C)c(Cl)cn12
13 nM,Active,CCCN(Cc1c(C(F)(F)F)nc2n(-c3ccc(C)cc3OC)c(Cl)cn12)CC1CC1
9.1 nM,Active,CCCN(Cc1c(C(F)(F)F)nc2n(-c3c(C)cc(C)cc3C)c(Cl)cn12)CC1CC1
150 nM,Active,Cc1cc(C)c(-n2c(Cl)cn3c(CN(C)CCc4ccccc4)c(C(F)(F)F)nc23)c(C)c1
28 nM,Active,CCCN(Cc1ccc(Cl)cc1)Cc1c(C(F)(F)F)nc2n(-c3c(C)cc(C)cc3C)c(Cl)cn12
6 nM,Active,CCN(CCc1ccccc1)Cc1c(C(F)(F)F)nc2n(-c3c(C)cc(C)cc3C)c(Cl)cn12
> 7000 nM,Active,Cc1cc(C)c(-n2c(Cl)cn3c(CN4CCCC4c4ccccc4)c(C(F)(F)F)nc23)c(C)c1 (stereo not given)
49 nM,Active,Cc1cc(C)c(-n2c(Cl)cn3c(CN(CCC(F)(F)F)Cc4cccc(F)c4)c(C(F)(F)F)nc23)c(C)c1
